Screening data from PubChem.
An excerpt weighted towards active compounds, which were near 1.4% of everything screened.
Mot1-301 SUMO: SUMOylation pathway inhibition by Mot1-301 growth rescue. AID 2716. growth rescue, % at 18.8 µM. S. cerevisiae Mot1-301 growth rescue, ATP luminescence, 38.5C; percent above DMSO median, 100 means doubled. 320,000 compounds, 1% hits;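 active = every valid replicate shows activation above 250% relative to neutral control wells; inactive = the rest, any valid replicate at or below 250%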;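 note: OY570 slx delta 5 strain wells were the positive control but not used for scaling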
JMJD2C inh: blocks human GASC-1 demethylase activity; Q9H3R0; GST-JMJD2C(1-420) H3K9me3 demethylation, DELFIA europium; inhibition, % at 2.35 µM; 330,000 compounds, 0.069% hits; AID 2099;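 active = more than half of a compound's replicate wells show inhibition beyond 50%, single wells judged on their own value; inconclusive = some, but no more than half, of replicates pass 50% inhibition; inactive = no replicate passes 50% inhibition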;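 note: signal counts dimethyl H3K9 product captured on neutravidin plate; 0% = median of DMSO wells and 100% = 0.3 times that DMSO median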
Target sequence (Q9H3R0 1-420 limits assumed): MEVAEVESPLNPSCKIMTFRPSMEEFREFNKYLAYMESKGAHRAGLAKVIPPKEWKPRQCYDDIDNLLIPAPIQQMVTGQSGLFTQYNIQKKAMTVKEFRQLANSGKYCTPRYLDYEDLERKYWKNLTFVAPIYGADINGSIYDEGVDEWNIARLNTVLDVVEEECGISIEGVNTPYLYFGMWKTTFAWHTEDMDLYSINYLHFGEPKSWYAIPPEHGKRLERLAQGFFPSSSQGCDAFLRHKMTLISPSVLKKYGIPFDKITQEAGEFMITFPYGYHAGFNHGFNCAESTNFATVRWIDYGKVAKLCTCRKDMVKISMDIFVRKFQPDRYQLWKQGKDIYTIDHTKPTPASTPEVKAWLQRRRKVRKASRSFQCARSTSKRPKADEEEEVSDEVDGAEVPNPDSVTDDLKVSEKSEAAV
T cell modulator: modulates CD8 T cell binding to vesicles; 2C CD8+ T cell-vesicle binding, flow cytometry; active compounds read low; 330,000 compounds, 0.068% hits; response (vesicle binding), % at 7 µM;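 active = response, share of CD8 T cells binding vesicles, and their 90th percentile fluorescence all below set limits, cut at about 80% in these data, passing the limit was not always enough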;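 note: values below 100% mean blocked vesicle binding to the CD8+ T cells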
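System: murine 2C transgenic CD8+ T lymphocytes; also added: QL9-loaded Drosophila micro-vesicles; times: binding 1.5 h at 37 °C; measured by: flow cytometry, PE anti-B7-1 (FL2) versus Alexa647 anti-CD8 (FL8), PFA-fixed; control set: Peptide-free naked vesicles (low) and QL9 vesicles with 0.7% DMSO vehicle (high)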
HIF act: HIF pathway transcriptional activation | U2OS HRE-luciferase reporter, luminescence; normalized: DMSO 0%, desferrioxamine 100% | activation, % at 7.5 µM (by protocol) | 300,000 compounds, 0.32% hits | AID 1910;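 active = mean activation of at least 10% of the iron chelator positive control signal, with at least half of replicates also reaching 10%; inconclusive = mean and replicate majority disagree about reaching 10%; inactive = mean and most replicates under 10%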
Yeast Mot1 SUMO: yeast SUMO pathway inhibition in dose response. S. cerevisiae Mot1-301 galactose growth, ATP luminescence, 24 h; -100 = growth of slx-deleted rescue strain. shares compounds with Mot1-301 SUMO. 2,300 tested, under 10 active. growth activity, percent, % at 42 µM;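 active = Signal drops as the depositor expects, and the fitted half-maximal dose is no more than ten times the top valid tested dose; inconclusive = Poor fit, or a flat curve whose signal drops by 30% to 70%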;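 note: more negative values mean stronger growth rescue toward the control strain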
* = called active by the depositor; i = inactive; ? = inconclusive; . = no result shown; + = active, no number.

SMILES	Mot1-301 SUMO	JMJD2C inh	T cell modulator	HIF act	Yeast Mot1 SUMO
CCOC(=O)COc1nc(-c2ccco2)cc(-c2ccco2)c1C#N	-9	8	339	0	.
COc1ccccc1N(CC(=O)NC1CCCCC1)S(=O)(=O)c1ccccc1	2	5	333	0	.
Cc1oc(-c2ccc(Cl)cc2)cc1C(=O)O	154	-49	224	1	.
O=C(Nc1ccc2c(c1)OCCO2)C(=O)NC1CC1	5	-3	359	1	.
CC(=O)CSc1ncnc2sc3c(c12)CCC(C)C3 (centres undefined)	-2	-5	236	0	.
Cc1ccc2nc(-c3cccnc3)c(Nc3ccccc3C)n2c1	-2	10	378	-1	.
Cc1cc(C(=O)NN)n[nH]1	590*	6	i	0	0
CC(C)Sc1nc2ccccc2n1CC(=O)NCc1ccc2c(c1)OCO2	0	-1	315	0	.
CC1(C(=O)Nc2cccc(-n3cnnn3)c2)Cc2ccccc2C(=O)O1 (centres undefined)	408*	-4	867	.	0
Cc1cc(C)cc(OCC(=O)NNC(=O)c2cc(C)[nH]n2)c1	-10	0	827	-1	.
Cc1ccc(N2C(=O)c3ccccc3NC2c2ccccc2O)cc1 (centres undefined)	-16	-1	288	-1	.
O=C(Nc1ccncc1Cl)c1ccncc1	435*	7	593	0	0
CCN1C(=O)N(c2ccc(Cl)cc2)C(C)=CC1(C)C	837*	-10	281	0	0
CC(Cc1ccc(O)c(O)c1)C(C)Cc1ccc(O)c(O)c1 (centres undefined)	553*	-36	109	0	0
COc1ccccc1CNC(=O)C(C)Sc1ccc(C)cc1 (centres undefined)	416*	25	193	0	0
COc1cccc(NC(=S)NC(=O)c2cncc(Br)c2)c1	983*	0	464	1	-1
CCCCOc1ccc(CSC(=N)N)cc1Cl	467*	-8	286	0	-1
Oc1cccc(/C=N/n2c(C3CCCCC3)n[nH]c2=S)c1	3	11	327	0	.
Cc1ccc(S(=O)(=O)N2CCN(C(=O)CSc3nc(N)cc(=O)[nH]3)CC2)c(C)c1	482*	-15	280	-1	0
COC(=O)c1ccccc1NC(=O)c1cnn2c(C)cc(C)nc12	892*	-2	374	0	1
O=C(c1cc(Cl)c(=O)n(Cc2ccc(Cl)cc2)c1)N1CCOCC1	658*	0	458	0	0
CN(C(=O)c1cncc(Br)c1)C1C2CC3CC(C2)CC1C3 (centres undefined)	780*	-4	250	-25	0
COC(=O)c1ccc(COc2ccc(/C=N/NC(N)=S)cc2)o1	7	-5	894	0	.
CCn1nc(C)c(CN2CCCC(CO)(Cc3cccc(Cl)c3)C2)c1C (centres undefined)	.	-7	349	0	.
CSc1nc2ccccc2nc1N(C)S(=O)(=O)c1ccc(C)cc1	428	8	379	0	.
SMILES	Mot1-301 SUMO	JMJD2C inh	T cell modulator	HIF act	Yeast Mot1 SUMO
COC(=O)c1ccccc1N(C)S(C)(=O)=O	563*	7	222	0	0
COc1ccc(C(=O)N2CCN(c3ccc(NC(=O)c4cccnc4)cc3)CC2)cc1	458*	-15	0	0	0
CN(C)c1ccc(-n2cccc2/C=C/[N+](=O)[O-])cc1	234	0	113	1	.
NC(=O)CC(NC(=S)NCc1ccccc1)C(=O)O (centres undefined)	583*	36	566	0	0
COc1ccc(NC(=O)CCC(=O)Nc2nnc(C(F)(F)F)s2)c(OC)c1	820*	92	220	-1	0
O=C(c1ccc(-c2ccccc2)cc1)C1CCCN(Cc2ccncc2)C1 (centres undefined)	365*	-6	160	0	0
CN(C)c1ccc(NC(=O)CSc2nc(N)c(C(=O)Nc3ccc(N(C)C)cc3)s2)cc1	466*	-2	186	-2	0
CN(c1ccccc1)c1ccc(/C=C/[N+](=O)[O-])cc1	804*	3	374	-4	-3
Cc1ccc2nc(SCC(=O)Nc3cccc(S(N)(=O)=O)c3)[nH]c2c1	741*	10	487	0	0
CCCCOc1ccccc1C1NC(=O)NC(C)=C1C(=O)OCCOCC (centres undefined)	-9	14	355	-3	.
CC(=O)N1CCc2cc(S(=O)(=O)NCCC3=CCCCC3)ccc21	+	24	580	-11	0
CSc1ccc(S(=O)(=O)NCC(=O)OCC(=O)N2CCC(C)CC2)cc1[N+](=O)[O-]	-8	3	459	.	.
O=C(CSc1nnc(NC(=O)C2CCC2)s1)Nc1ccccc1Br	752	6	291	0	.
CC(C)(C)NC(=O)CC1C[C@H](C(=O)N2CCCCC2)[C@@]2(C)c3[nH]c4ccccc4c3CCN2C1=O (some centres undefined)	3	24	109	.	.
C=CCOC(=O)C(C#N)c1nc2ccccc2nc1N1CCN(Cc2ccccc2)CC1 (centres undefined)	501*	.	280	.	0
CCC(=O)Oc1ccc(C(=O)Nc2ccccc2C(=O)NCC(C)C)cc1	-17	-4	99	0	.
CC(C)(C)c1ccc(NC(=O)C2=CC=CN3CCS(=O)(=O)N=C23)cc1	128	-3	419	.	.
NS(=O)(=O)c1cccc(NC(=O)CSc2nc3ccccc3[nH]2)c1	9	-4	141	0	.
CCOC(=O)c1ccc(S(=O)(=O)NC2CCC(C)CC2)cc1 (centres undefined)	1	-10	253	.	.
Cc1nc(NC(=O)CSc2nc(N)cc(N)n2)sc1C	661*	-6	426	0	0
Cc1cc(F)ccc1S(=O)(=O)Nc1ccccc1C(=O)Nc1ccc2[nH]c(=O)[nH]c2c1	370*	5	591	0	0
O=S(=O)(c1cccc(C(F)(F)F)c1)N1CCC(c2cc(-c3cccc4ccccc34)n[nH]2)CC1	-13	-26	326	-1	.
O=C1c2ccccc2NC(c2ccccc2O)N1O (centres undefined)	384*	-10	167	-10	-1
CN(C)/C=C/C(=O)c1ccncc1	877*	-2	309	0	0
Oc1ccc(C2=CSC3=NCCN23)cc1O	718*	7	138	-1	0
CNC(=O)N(O)C1N(/N=C/c2c(F)cccc2Cl)C(=S)SC1(C)C (centres undefined)	230	-14	0	-15	.
O=C(O)/C=C\c1cccc(-n2nnnc2SCc2ccccc2F)c1	3	4	245	0	.
CCOC(=O)N1CCN(C(=O)c2ccc3ccccc3c2)CC1	379*	-4	157	-11	0
N#C/C(=C\c1ccc(O)c(O)c1)C(=O)Nc1ccccc1	369*	.	636	.	-1
